Published values of several laboratories.
Si: Sucrase-isomaltase, intestinal (Si, Rattus norvegicus, UniProt P23739)
Abl2: Abl2 (Mus musculus, UniProt Q4JIM5)
TYR: Tyrosinase (TYR, Homo sapiens, UniProt P14679)
PIK3C3: Phosphatidylinositol 3-kinase catalytic subunit type 3 (PIK3C3, Homo sapiens, UniProt Q8NEB9)
NR3C1: Glucocorticoid receptor (NR3C1, Homo sapiens, UniProt P04150)

Compound | target | assay | system | setting | inhibition
O=C1OC[C@H]2OC(=O)c3cc(O)c(O)c(O)c3-c3c(O)c(O)c(O)c4c3C(=O)O[C@H]([C@H]3OC(=O)c5c-4c(O)c(O)c(O)c5[C@H]3O)[C@@H]2OC(=O)c2cc(O)c(O)c(O)c2-c2c1cc(O)c(O)c2O | Si | enzyme activity, inhibitor | – | 25 µg/mL | 25.7%
Cc1ccc(Nc2nccc(N(C)c3ccc4c(C)n(C)nc4c3)n2)cc1S(N)(=O)=O | Abl2 | enzyme activity, inhibitor | – | 10 µM | 76%
Cn1cnc(Br)c1C1=CN(c2ncnc3[nH]cnc23)CCS1 | cAMP-dependent protein kinase catalytic subunit beta (PRKACB, Homo sapiens, UniProt P22694) | enzyme activity, inhibitor, radiometric | – | 2 µM | 91.3%
Cc1ccc(C(C)C)cc1NC(=O)COC(=O)c1cccc(O)c1 | TYR | enzyme activity, inhibitor | – | 50 µg/mL | 61.2%
CCN(CC)c1ccc(C2Nc3ccc(C(=O)c4ccccc4)cc3NC3=C2C(=O)CC(C)(C)C3)cc1 (centres unmarked) | Prostaglandin E2 receptor EP3 subtype (PTGER3, Homo sapiens, UniProt P43115) | ligand displacement, radioligand | – | 10 µM | 12%
O=c1c(O[C@@H]2O[C@H](CO)[C@@H](O)[C@H](O)[C@H]2O)c(-c2ccc(O)c(O)c2)oc2cc(O)cc(O)c12 | Si | enzyme activity, inhibitor | – | 100 µg/mL | 54.6%
COc1cc(NC(C)=O)c(Cl)cc1C(=O)Nc1nccs1 | Estrogen receptor (ESR1, Homo sapiens, UniProt P03372) | cell-free assay | – | 10 µM | 1.4%
O=C(CSc1nc2nccnc2c(=O)n1CCc1ccccc1)Nc1nccs1 | PIK3C3 | enzyme activity, inhibitor | – | 10 µM | 28%
O=C(c1ccc(Cl)cc1)N(Cc1ccccc1)C1CCCCC1 | 5-hydroxytryptamine receptor 1A (HTR1A, Homo sapiens, UniProt P08908) | ligand displacement, radioligand | – | 10 µM | -12.4%
CNC(=O)c1cc(Oc2ccc(NC(=O)Nc3ccc(Cl)c(C(F)(F)F)c3)cc2)ccn1 | Abl2 | enzyme activity, inhibitor | – | 0.3 µM | 16%
CCN(CC)c1ccc(C2=NNC(=O)CC2C)cc1[N+](=O)[O-] (centres unmarked) | cGMP-inhibited 3',5'-cyclic phosphodiesterase 3A (PDE3A, Homo sapiens, UniProt Q14432) | enzyme activity, inhibitor | – | 0.1 µM | 95%
Cc1ccc(C(C)C)cc1NC(=O)COC(=O)c1ccc(O)c(O)c1 | TYR | enzyme activity, inhibitor | – | 50 µg/mL | 56.9%
O=C(c1ccc(F)cc1)N(Cc1ccccc1)C1CCCCC1 | Interleukin-1 receptor type 1 (IL1R1, Homo sapiens, UniProt P14778) | cell-free assay | – | 10 µM | 14%
CC(C)CCn1c(SCC(=O)Nc2ccccc2C(F)(F)F)nc2nccnc2c1=O | PIK3C3 | enzyme activity, inhibitor | – | 10 µM | < 20%
Oc1cccc(Nc2nc(-c3ccc(F)cc3F)cs2)c1 | NR3C1 | cell-free assay | – | 10 µM | 21.6%
O=c1c(O[C@@H]2O[C@@H](CO)[C@H](O)[C@H]2O)c(-c2ccc(O)c(O)c2)oc2cc(O)cc(O)c12 | Si | enzyme activity, inhibitor | – | 25 µg/mL | 28.6%
Ic1cccc2cnccc12 | NAD(+) hydrolase SARM1 (SARM1, Homo sapiens, UniProt Q6SZW1) | enzyme activity, inhibitor | – | 10 µM | 100%
CNc1cc(Oc2cc(C(=O)Nc3cc(N4CCN(C)CC4)cc(C(F)(F)F)c3)ccc2C)ncn1 | Serine/threonine-protein kinase SMG1 (SMG1, Homo sapiens, UniProt Q96Q15) | target engagement in cells, inhibitor, chemoproteomics | Huh-7 | 1 µM | -15.7%
O=C(Nc1ccc(S(=O)(=O)N2CCC(Cl)CC2)cc1)c1ccc([N+](=O)[O-])o1 | NR3C1 | ligand displacement, radioligand | – | 10 µM | 19%
Cc1ccc(C(C)C)cc1NC(=O)COC(=O)c1ccc(O)cc1 | TYR | enzyme activity, inhibitor | – | 50 µg/mL | 53.8%
